Activity calls are given as the source filed them. The rule behind the calls is not given here. Where only a bound is given, the exact number is not on record here.

Series [1] has as its target T1, Cholesteryl ester transfer protein (Homo sapiens, UniProt P11597).
T1 sequence (P11597 whole entry): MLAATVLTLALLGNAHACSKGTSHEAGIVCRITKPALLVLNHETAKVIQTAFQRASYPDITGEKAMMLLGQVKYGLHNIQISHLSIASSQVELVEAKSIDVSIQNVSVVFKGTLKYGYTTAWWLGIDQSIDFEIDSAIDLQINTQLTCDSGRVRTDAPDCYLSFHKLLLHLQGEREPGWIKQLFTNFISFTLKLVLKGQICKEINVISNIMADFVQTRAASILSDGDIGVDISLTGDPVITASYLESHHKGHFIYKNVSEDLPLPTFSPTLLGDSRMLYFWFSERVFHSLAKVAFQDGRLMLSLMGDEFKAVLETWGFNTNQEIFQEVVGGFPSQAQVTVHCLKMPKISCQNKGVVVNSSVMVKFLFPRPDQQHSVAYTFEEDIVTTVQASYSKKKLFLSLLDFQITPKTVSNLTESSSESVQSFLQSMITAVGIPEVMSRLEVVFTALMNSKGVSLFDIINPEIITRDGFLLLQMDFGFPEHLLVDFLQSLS
Description: Inhibition of human recombinant CETP assessed as reduction in [3H]CE/HDL transfer incubated for 4 hrs by scintillation proximity assay. A digest of the protocol: (§1)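 CETP activity was measured by scintillation proximity assay and by human whole plasma assay. Each was run in duplicate at six concentrations, and the mean values were used to calculate IC50.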
Background: SPA uses beads or plates that emit light when radiolabelled molecules are held near them.

For series [2], the target named is T1, Cholesteryl ester transfer protein. The series can be described thus: Inhibition of CETP in human whole plasma assessed as reduction in [3H]-CE/HDL transfer incubated for 2.5 hrs by topcount scintillation counting assay. It is filed as cell-free. Summed up: as §1
Series [3] is described as follows: Stability in human liver microsomes assessed as parent compound remaining at 50 uM preincubated for 5 to 7 mins followed by NADPH addition and measured 10 mins post-dose by LC-MS/MS. The settings on record: read-out: Stability. It is filed as ADME, Microsome. In general terms: Liver microsomes are a subcellular fraction often used to study metabolism.
Series [4] is described as follows: Stability in mouse liver microsomes assessed as parent compound remaining at 50 uM preincubated for 5 to 7 mins followed by NADPH addition and measured 10 mins post-dose by LC-MS/MS. It is filed as ADME, Microsome. The settings on record: read-out: Stability.
The test system of a further series is CYP11B1. The series can be described thus: Upregulation of CYP11B1 gene expression in human NCI-H295R cells at 0.1 uM measured after 24 hrs relative to control. Format: ADME, cell-based. The settings on record: read-out: FC. A digest of the protocol:
(§2)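 H295R cells were incubated for 24 h with test agent at 10 μM or angiotensin-II at 0.1 μM. CYP11B1 and CYP11B2 mRNA levels were measured and expressed as fold of control.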

Another series concerns CYP11B2. The series can be described thus: Upregulation of CYP11B2 gene expression in human NCI-H295R cells at 0.1 uM measured after 24 hrs relative to control. It is filed as ADME, cell-based. To be noted: read-out: FC. A digest of the protocol: as §2
The target of series [5] is T2, Cholesteryl ester transfer protein (Homo sapiens) (UniProt P11597).
T2 sequence (whole entry): T1 sequence (P11597 whole entry)
The series can be described thus: Potency index, ratio of torcetrapib IC50 to test compound IC50 for inhibition of CETP in human whole plasma. Format: cell-free.

Series [6] in a line: Volume of distribution at steady state in Sprague-Dawley rat at 1 mg/kg, iv or 10 mg/kg, po administered via gavage measured upto 24 hrs by LC-MS/MS. To be noted: in vivo, read-out: Vdss. Format: ADME, organism-based. A digest of the protocol: (§3)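 Single IV and oral doses: rat 1 mg/kg IV and 10 mg/kg PO; mouse 5 mg/kg IV and 10 mg/kg PO; monkey 1 mg/kg IV and 5 mg/kg PO. IV vehicle was 10% Cremophor/10% EtOH/80% H2O for rodents and 70% PEG-400/10% EtOH/20% H2O for monkey. Oral vehicle was 15% Miglyol 812/30% Capmul MCM/15% Triacetin/40% Cremophor RH40, or the Cremophor vehicle for rat. Vss, Cl, t1/2 and %F were derived.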

Series [7] is described as follows: Clearance in Sprague-Dawley rat at 1 mg/kg, iv or 10 mg/kg, po administered via gavage measured upto 24 hrs by LC-MS/MS. It is filed as ADME, organism-based. The settings on record: in vivo. A digest of the protocol: as §3
Series [8] can be described thus: Half life in Sprague-Dawley rat at 1 mg/kg, iv or 10 mg/kg, po administered via gavage measured upto 24 hrs by LC-MS/MS. It is filed as ADME, organism-based. The settings on record: in vivo. Summed up:
as §3

Series [9] in a line: Oral bioavailability in Sprague-Dawley rat at 10 mg/kg administered via gavage measured upto 24 hrs by LC-MS/MS. To be noted: in vivo. It is filed as ADME, organism-based. A digest of the protocol:
as §3

Series [10] deals with Mus musculus. The series can be described thus: In vivo inhibition of CETP in hCETP/apoB-100 dual transgenic mouse assessed as reduction in [3H]-CE transfer at 1 mg/kg, po administered via gavage measured after 2 to 8 hrs by radioactivity based assay. Format: functional, organism-based.
The target in series [11] is Voltage-gated inwardly rectifying potassium channel KCNH2 (Homo sapiens, UniProt Q12809). Description: Inhibition of human ERG expressed in HEK293 cells by flux assay.
Sequence of Voltage-gated inwardly rectifying potassium channel KCNH2 (Q12809 whole entry): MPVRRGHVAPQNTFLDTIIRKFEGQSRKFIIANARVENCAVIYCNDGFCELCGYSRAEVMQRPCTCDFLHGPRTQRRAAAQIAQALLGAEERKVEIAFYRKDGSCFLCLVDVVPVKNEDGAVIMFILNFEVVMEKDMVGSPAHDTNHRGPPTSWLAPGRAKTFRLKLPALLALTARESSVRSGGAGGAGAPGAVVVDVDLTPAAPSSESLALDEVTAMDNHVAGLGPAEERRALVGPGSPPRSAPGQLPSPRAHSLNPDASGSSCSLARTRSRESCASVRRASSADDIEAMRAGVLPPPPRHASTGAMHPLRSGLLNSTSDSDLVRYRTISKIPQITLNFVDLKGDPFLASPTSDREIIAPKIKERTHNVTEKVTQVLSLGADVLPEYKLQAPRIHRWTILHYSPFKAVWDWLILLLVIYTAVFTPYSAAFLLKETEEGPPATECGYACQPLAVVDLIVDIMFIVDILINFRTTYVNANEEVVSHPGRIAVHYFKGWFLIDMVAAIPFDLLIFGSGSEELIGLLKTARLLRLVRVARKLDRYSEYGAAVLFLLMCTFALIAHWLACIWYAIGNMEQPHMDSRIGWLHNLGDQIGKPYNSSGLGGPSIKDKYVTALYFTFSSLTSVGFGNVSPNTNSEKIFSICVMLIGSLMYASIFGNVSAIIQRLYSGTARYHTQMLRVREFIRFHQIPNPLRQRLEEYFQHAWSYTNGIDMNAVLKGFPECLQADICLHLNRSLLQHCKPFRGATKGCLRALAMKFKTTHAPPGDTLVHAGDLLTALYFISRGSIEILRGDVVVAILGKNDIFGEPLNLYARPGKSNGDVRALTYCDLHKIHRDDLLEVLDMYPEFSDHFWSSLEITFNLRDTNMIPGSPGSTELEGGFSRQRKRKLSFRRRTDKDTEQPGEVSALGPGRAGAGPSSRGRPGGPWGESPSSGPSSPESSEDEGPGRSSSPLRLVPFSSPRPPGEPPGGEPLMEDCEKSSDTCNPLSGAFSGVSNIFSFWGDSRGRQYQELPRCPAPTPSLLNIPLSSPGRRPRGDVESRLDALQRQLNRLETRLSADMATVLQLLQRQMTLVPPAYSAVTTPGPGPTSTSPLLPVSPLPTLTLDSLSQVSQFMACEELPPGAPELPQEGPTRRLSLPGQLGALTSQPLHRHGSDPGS
For series [12], the system named is Mus musculus. The series can be described thus: In vivo inhibition of CETP in hCETP/apoB-100 dual transgenic mouse assessed as reduction in [3H]-CE transfer at 10 mg/kg, po administered via gavage measured after 2 to 8 hrs by radioactivity based assay. It is filed as functional, organism-based.

`CC(C)Oc1cc([C@@](Cc2ccccc2)(NC(=O)C(N)C(O)C(F)(F)F)c2cc(F)cc(OC(F)(F)C(F)F)c2)ccc1F` (stereo partly specified): the IC50 – broadly, the concentration that gives 50% inhibition – came to 6 nM in series [1] and 270 nM in series [2]. The remaining at 10 min, 50 µM was 2% in series [3] and 16% in series [4].
Turning to `CC(C)(C)Oc1cc([C@@](Cc2ccccc2)(NC(=O)C(N)C(O)(C(F)(F)F)C(F)(F)F)c2cc(F)cc(OC(F)(F)C(F)F)c2)ccc1F` (stereo partly specified), the IC50 in [1] worked out at 5 nM; in [2], 140 nM. Further, the remaining at 10 min, 50 µM in series [3] and in [4] was 100% throughout.
For the compound `O=C(N[C@@](Cc1ccccc1)(c1cc(F)cc(C(F)(F)F)c1)c1ccc(Cl)cn1)C(O)C(O)(C(F)(F)F)C(F)(F)F` (stereo partly specified), the IC50 in series [1] came to 35 nM; in [2] it was 1400 nM.
With `CC[C@H](C)[C@H](NC(=O)[C@H](Cc1ccc(O)cc1)NC(=O)[C@@H](NC(=O)[C@H](CCCNC(=N)N)NC(=O)[C@@H](N)CC(=O)O)C(C)C)C(=O)N[C@@H](Cc1cnc[nH]1)C(=O)N1CCC[C@H]1C(=O)N[C@@H](Cc1ccccc1)C(=O)O` [ANGIOTENSIN II], the fold induction at 24 h, 0.1 µM in the series on CYP11B1 and with CYP11B2 was 4 in each case.
As for `CC(C)Oc1cc([C@@](Cc2ccccc2)(NC(=O)C(N)C(O)(C(F)(F)F)C(F)(F)F)c2cc(F)cc(OC(F)(F)C(F)F)c2)ccc1F` (stereo partly specified), the values for the 50% inhibitory concentration (IC50) in series [1], in series [2] and in [11] were 3 nM, 56 nM and 44000 nM, respectively. For the same compound, the figures for the remaining at 10 min, 50 µM in series [3] and in [4] were 95% and 90%, respectively. The Ratio IC50 in [5] worked out at 2. Moreover, the Vd in series [6] is 0.5 L/kg. For the same compound, the clearance in series [7] came out at 5.4 mL/min/kg. The half-life (commonly how long it takes for the measured level to halve) in series [8] was 1.9 h. In addition, in [9], the bioavailability (commonly dose-corrected exposure relative to a reference, in per cent) turned out to be 12%. The inhibition result in the series on Mus musculus [10] is “Active”.
As for `CN(C)C(C(=O)N[C@](Cc1ccccc1)(c1ccc(F)cc1)c1cc(F)cc(C(F)(F)F)c1)C(O)(C(F)(F)F)C(F)(F)F` (stereo partly specified), the figures for the IC50 in [1], in [2] and in [11] were 3300 nM, 30000 nM and 16000 nM, respectively. Besides, the remaining at 10 min, 50 µM was 58% in [3] and 82% in series [4].
As for `CC(C)Oc1cc([C@@](Cc2ccccc2)(NCC(N)C(O)(C(F)(F)F)C(F)(F)F)c2cc(F)cc(OC(F)(F)C(F)F)c2)ccc1F` (stereo partly specified), the IC50 in series [1] was 26 nM; in series [2], 200 nM; in series [11] it was > 80000 nM. The remaining at 10 min, 50 µM in series [3] amounted to 81%; in series [4] it was 68%.
Taken in the same sequence, the figures for `NC(C(=O)N[C@](Cc1ccccc1)(c1ccc(F)cc1)c1cc(F)cc(C(F)(F)F)c1)C(O)(C(F)(F)F)C(F)(F)F` (stereo partly specified) were 11 nM, 430 nM, > 80000 nM, 100% and 72%.
For the compound `CC(C)Oc1cc([C@@](Cc2ccccc2)(NCC(O)C(O)(C(F)(F)F)C(F)(F)F)c2cc(F)cc(OC(F)(F)C(F)F)c2)ccc1F` (stereo partly specified), the IC50 in series [1] came to 5 nM; in series [2], 58 nM; in [11] it was 12000 nM. Further, the remaining at 10 min, 50 µM in series [3] and in [4] was 100% throughout.
Consider `CCOC(=O)N1c2ccc(C(F)(F)F)cc2[C@@H](N(Cc2cc(C(F)(F)F)cc(C(F)(F)F)c2)C(=O)OC)C[C@H]1CC`, for which the inhibition entry in the series on Mus musculus [12] was “Active”.
On to `NC(C(=O)N[C@@](Cc1ccccc1)(c1cc(F)cc(OC(F)(F)C(F)F)c1)c1ccc(Cl)cn1)C(O)(C(F)(F)F)C(F)(F)F` (stereo in doubt; 9b), for which the results for the IC50 in series [1], in series [2] and in series [11] (hek293) were 80 nM, 940 nM and > 80000 nM, respectively.
As for `CC(C)Oc1cc([C@@](Cc2ccccc2)(NC(=O)C(O)C(O)(C(F)(F)F)C(F)(F)F)c2cc(F)cc(OC(F)(F)C(F)F)c2)ccc1F` (stereo partly specified), the IC50 in [1] worked out at 1 nM; in [2], 84 nM. Besides, the remaining at 10 min, 50 µM in series [3] stood at 89%; in [4], 100%.
For the compound `CNC(C(=O)N[C@](Cc1ccccc1)(c1ccc(F)cc1)c1cc(F)cc(C(F)(F)F)c1)C(O)(C(F)(F)F)C(F)(F)F` (stereo partly specified), the figures for the IC50 in [1], in [2] and in [11] were 140 nM, 6200 nM and 13000 nM, respectively. For the same compound, the figures for the remaining at 10 min, 50 µM in series [3] and in series [4] were 62% and 87%, respectively.
On the same counts, the results for `O=C(CC(O)(C(F)(F)F)C(F)(F)F)N[C@@](Cc1ccccc1)(c1cc(F)cc(C(F)(F)F)c1)c1ccc(Cl)cn1` are 120 nM, 3800 nM, 22000 nM, 92% and 91%.
For `NC(C(=O)N[C@@](Cc1ccccc1)(c1cc(F)cc(OC(F)(F)C(F)F)c1)c1ccc(Cl)cn1)C(O)(C(F)(F)F)C(F)(F)F` (stereo in doubt; 9a), the IC50 in series [1] is 53 nM; in series [2], 5900 nM; in series [11] it was > 80000 nM. Moreover, the remaining at 10 min, 50 µM in series [3] and in series [4] was 100% throughout.
As to `CC(C)NC(C(=O)N[C@](Cc1ccccc1)(c1ccc(F)cc1)c1cc(F)cc(C(F)(F)F)c1)C(O)(C(F)(F)F)C(F)(F)F` (stereo partly specified), the IC50 is 230 nM in series [1], 7100 nM in series [2] and 63000 nM in [11]. For the same compound, the remaining at 10 min, 50 µM stood at 71% in series [3] and 54% in series [4].

(Values after ChEMBL document CHEMBL4364272, “Discovery of a Lead Triphenylethanamine Cholesterol Ester Transfer Protein (CETP) Inhibitor” (ACS Med Chem Lett, 2019).)
